One series relates to NCI-H1299. Briefly: Cytotoxicity against human H1299 cells at 20 uM after 48 hrs by resazurin based fluorescence method. Type of series: cell-based. To be noted: nci-h1299, 48 h. The method in brief:
(§1)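 Confluent MDCK, A549 or H1299 cells exposed in triplicate to compound for 48 h at 37 °C (A549/H1299 at 20 μM). Resazurin added to 0.2 mg/mL final for 16 h. Fluorescence read at ex 544 / em 595 nm; viability as % of untreated.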

The test system of series [1] is Influenza A virus. Nature of the series: Antiviral activity against Influenza A virus (A/swine/Minnesota/02719/2009(H3N2)) infected in MDCK cells assessed as virus yeild reduction preincubated with virus at 37 degC for 1 hr followed by viral infection for 1 hr measured after 3 days by crystal violet staining based plaque assay. Type of series: functional, cell-based. The method in brief:
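Plaque reduction: about 50–100 PFU/well of PR8, Cal09 or Minnesota preincubated with compound (0–10 μM) 1 h at 37 °C. Mixture then adsorbed to MDCK monolayers 1 h at 4 °C. Overlay was DMEM with 1.5% agarose, DEAE-dextran and 1 μg/mL TPCK-trypsin for 3 days at 37 °C. Glutaraldehyde fix, crystal violet stain, plaque count; IC50 derived; n = 4.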

In another series the test system is A549. Nature of the series: Cytotoxicity against human A549 cells at 20 uM after 48 hrs by resazurin based fluorescence method. Type of series: cell-based. The following applies: a549, 48 h. A digest of the protocol:
as §1
(Resazurin is reduced to fluorescent resorufin, in cell work by metabolically active cells.)

The test system of series [2] is Influenza A virus. Briefly: Antiviral activity against Influenza A virus (A/Puerto Rico/8/34(H1N1)) infected in MDCK cells assessed as reduction in virus titer at 10 uM preincubated with virus for 1 hr followed by viral infection measured after 24 hrs by crystal violet staining based plaque assay. To be noted: A/Puerto Rico/8/1934(H1N1). It is filed as functional, cell-based. The method in brief:
(§2)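 PR8 (MOI 1.0) preincubated with compound (2.5–10 μM) 1 h at 37 °C, then used to infect MDCK cells. After adsorption, medium with the same compound concentration was added. At 24 h p.i. supernatant virus titer was measured by plaque assay; n = 3.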

The nature of series [3]: (§3) Antiviral activity against Influenza A virus (A/California/04/2009(H1N1)) infected in MDCK cells assessed as reduction in viral HA titer by measuring reduction in chicken RBC […] after 24 hrs by hemagglutination test. Type of series: functional, cell-based. The method in brief: (§4)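 MDCK cells infected at MOI 3.0 (single-cycle) with PR8, Cal09 or swine H3N2 Minnesota, then treated with compound for 24 h. Supernatant HA titers were read by 2-fold serial dilution with an equal volume of 1% chicken RBCs, 60 min at 4 °C. Expressed as percent of untreated-cell HA titer; IC50 derived; n = 4.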

The test system of series [4] is Influenza A virus (A/California/04/2009(H1N1)). The description is as §3. It is filed as functional, cell-based. The method in brief: as §4
Series [5] concerns Influenza A virus. Nature of the series: Antiviral activity against Influenza A virus (A/Puerto Rico/8/34(H1N1)) infected in MDCK cells assessed as virus yeild reduction at 10 uM preincubated with virus for 1 hr followed by viral infection for 1 hr measured at 24 hrs post infection by crystal violet staining based plaque assay. Type of series: functional, cell-based. The following applies: A/Puerto Rico/8/1934(H1N1). A digest of the protocol: as §2

For series [6], the system named is Influenza A virus (A/Puerto Rico/8/1934(H1N1)). Briefly: Inhibition of Influenza A virus (A/Puerto Rico/8/34(H1N1)) hemagglutinin mediated chicken erythrocytes aggregation at 10 uM after 60 mins by hemagglutination test. It is filed as cell-based. The method in brief:
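Hemagglutination inhibition: PR8-induced aggregation of chicken erythrocytes tested with 10 μM compound; anti-HA antibody (0.625–5 μg/mL) as comparator.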

In series [7] the test system is Vero. Nature of the series: Inhibition of Influenza A virus (A/Puerto Rico/8/34(H1N1)) hemagglutinin expressed in African green monkey Vero cells assessed as reduction in acid-induced syncytium formation preincubated at pH 7 for 15 mins followed by incubation at pH 5 for 10 mins measured after 2 hrs by Hema3Stat Pak-staining based microscopic analysis. It is filed as cell-based. To be noted: Influenza A virus (A/Puerto Rico/8/1934(H1N1)). A digest of the protocol:
(§5)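 Vero cells transfected with PR8 HA plasmid. At 16 h HA was cleaved with 5 μg/mL TPCK-trypsin for 15 min at 37 °C. Cells were preincubated with compound 15 min at 37 °C, then held at pH 5.0 with compound for 10 min at 37 °C. After rinsing, cells were kept 2 h in 10% FBS medium, stained with Hema3Stat Pak and examined for syncytia by microscopy.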

Series [8] is filed under the species Canis lupus familiaris. Briefly: Inhibition of MAPK signaling-mediated nuclear import of viral RNP in MDCK cells infected with Influenza A virus (A/Puerto Rico/8/34(H1N1)) assessed as ERK1/2 phosphorylation at 5 uM preincubated with virus for 1 hr followed by viral infection after 4 hrs by Western blot method relative to control (reference value: 1.4). It is filed as cell-based. A digest of the protocol:
(§6)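 PR8 (MOI 1.0) pretreated with compound 1 h at 37 °C, then MDCK cells were kept in infecting medium with 5 or 10 μM for 4 h; ribavirin 50 μg/mL as comparator. Lysates were immunoblotted for phospho-ERK1/2, p38, NF-κB or Akt, with β-actin/GAPDH loading controls and AP/NBT-BCIP detection. Densitometry was normalised to uninfected cells (= 1.0); n = 3.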
On the technique in general: A western blot detects proteins with antibodies after separation by electrophoresis.

For series [9], the species on record is Canis lupus familiaris. Briefly: Inhibition of NFkappaB activation-mediated viral RNA synthesis in MDCK cells infected with Influenza A virus (A/Puerto Rico/8/34(H1N1)) assessed as NF-kB phosphorylation level at 5 uM preincubated with virus for 1 hr followed by viral infection measured after 4 hrs by Western blot method relative to control (reference value: 1.8). Type of series: cell-based. A digest of the protocol:
as §6

For series [10], the species on record is Canis lupus familiaris. Briefly: Inhibition of NFkappaB activation-mediated viral RNA synthesis in MDCK cells infected with Influenza A virus (A/Puerto Rico/8/34(H1N1)) assessed as NF-kB phosphorylation level at 10 uM preincubated with virus for 1 hr followed by viral infection measured after 4 hrs by Western blot method relative to control (reference value: 1.8). It is filed as cell-based. The method in brief:
as §6

The nature of series [11]: Drug uptake in human A549 cell cytoplasm at 20 uM after 4 hrs by DAPI staining based confocal microscopic analysis. Type of series: ADME. To be noted: a549, 4 h. A digest of the protocol: (§7)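 A549 cells incubated with 20 μM compound 4 h at 37 °C, then fixed and DAPI-stained. Compound intrinsic fluorescence located by confocal microscopy.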
The nature of series [12]: Drug uptake in human A549 cell membranes at 20 uM after 4 hrs by DAPI staining based confocal microscopic analysis. It is filed as ADME. To be noted: a549, 4 h. The method in brief:
as §7

In series [13] the test system is Influenza A virus. Briefly: Antiviral activity against Influenza A virus (A/Puerto Rico/8/34(H1N1)) infected in A549 cells assessed as reduction in nuclear import of viral RNP by measuring colocalization with viral NP in cytoplasm at 10 uM preincubated with virus at 37 degC for 1 hr followed by viral adsorption at 4 degC for 1 hr and subsequent infection in A549 cells measured at 2 to 4 hrs post infection by confocal microscopic method. Type of series: functional, cell-based. The following applies: A/Puerto Rico/8/1934(H1N1). The method in brief:
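PR8 (MOI 1.0) pretreated with 10 μM compound 1 h at 37 °C, adsorbed 1 h at 4 °C, then A549 cells were kept in infecting medium with 10 μM compound. Fixed with 4% paraformaldehyde at 2 or 4 h p.i., permeabilised with Triton X-100 and blocked. Anti-NP plus FITC secondary, confocal imaging; nuclear NP intensity per unit area quantified (n = 30 images).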

Series [14] relates to Vero. Briefly: Inhibition of Influenza A virus (A/Puerto Rico/8/34(H1N1)) hemagglutinin expressed in African green monkey Vero cells assessed as reduction in acid-induced syncytium formation treated at pH 5 for 10 mins measured after 2 hrs by Hema3Stat Pak-staining based microscopic analysis. It is filed as cell-based. The following applies: Influenza A virus (A/Puerto Rico/8/1934(H1N1)). A digest of the protocol:
as §5

Calls of active or inactive are those of the source. The calls are words filed in the database; no cut-off is given here.

With `O=C(Nc1ccccc1Nc1c2ccccc2nc2c1[nH]c1ccccc12)c1cccc(B(O)O)c1`, the Activity entry in the series with NCI-H1299 is “Non-Toxic”; in the series with A549, “Non-Toxic”; in series [4], “Dose-dependent effect”. In addition, the results for the IC50 (in the series on Influenza A virus [1]; in the series with Influenza A virus [2]; in series [3]) were 2.3 µM, 2.5 µM and 4.3 µM, respectively. For the same compound, the outcome in the series on Influenza A virus [5] and with Influenza A virus [13] was Active. In addition, the inhibition entry (in series [6]; with Vero [7]; in the series with Vero [14]) was “inactive” each time. In addition, the fold change (FC) in the series filed under Canis lupus familiaris [8] was determined as 0.7; in the series filed under Canis lupus familiaris [9], 0.9; in the series listed under Canis lupus familiaris [10], 0.4. The Drug uptake result in series [11] and in series [12] was “Active” throughout.

The record behind these values is ChEMBL document CHEMBL4043073, “Boronic Acid Modifications Enhance the Anti-Influenza A Virus Activities of Novel Quindoline Derivatives” (J Med Chem, 2017).
